The values below come from ChEMBL document CHEMBL1687886, “N-cyclic bay-substituted perylene G-quadruplex ligands have selective antiproliferative effects on cancer cells and induce telomere damage” (J Med Chem, 2011).

For series [1], the system named is BJ. Briefly: Antiproliferative activity against human BJ cells expressing TERT at 0.5 uM after 2 to 8 days by trypan blue assay. The format is cell-based. An outline of the steps:
(§1)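 Cells seeded at 5 ×10^4 per dish; compounds freshly dissolved and added to the medium 24 h after plating, at 0.5 μM or 3 μM (3 μM only for one derivative). Cell number by Coulter counting and viability by trypan blue exclusion daily, day 1 to day 8. Growth inhibition of treated vs untreated cells calculated at days 2, 4, 6 and 8. Representative experiments in quintuplicate, SD shown.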

Series [2] relates to BJ. In words: Antiproliferative activity against human BJ cells expressing SV40 early region EHLT at 3 uM after 24 hrs by Coulter counter method. The format is functional, cell-based. The following applies: TDE = time-dependent effect. An outline of the steps: as §1
Series [3] relates to BJ. In words: Induction of DNA damage response in human BJ cells expressing human TERT assessed as phosphorylation of gamma H2AX after 24 hrs by immunofluorescence. The format is functional, cell-based. An outline of the steps: (§2)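 BJ-EHLT and BJ-hTERT fibroblasts exposed to a range of concentrations for 24 h. Fixed in 2% formaldehyde, permeabilized in 0.25% Triton X-100, immunostained for γ-H2AX and 53BP1. Percentage of positive cells scored. Three independent experiments, SD.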

For series [4], the system named is Nucleic Acid. In words: Binding affinity to human 21-TT G-quadruplex DNA structure assessed as bound DNA at 5:5 DNA to drug ratio by electrospray ionization mass spectrometry. In kind it is nucleic-acid assay. The essentials: (§3)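 ESI-MS in 150 mM ammonium acetate; DNA 5 μM final (per duplex or quadruplex unit); ligand at drug/DNA ratios 0.5 to 4. Methanol (15%) added just before injection, after binding equilibrium. K1 and K2 for 1:1 and 2:1 complexes, and % bound DNA, taken from relative peak intensities assuming equal response factors. At least three repeats.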

Series [5] relates to Nucleic Acid. In words: Binding affinity to human 21-TT G-quadruplex DNA structure at 1:5 DNA to calf thymus DNA ratio by competitive inhibition assay. In kind it is nucleic-acid assay. Set-up: concentration or dose not given beside the values. An outline of the steps:
(§4)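 ESI-MS competition: quadruplex DNA and ligand each 5 μM final, plus calf thymus DNA at duplex/quadruplex ratios 1 and 5 (by phosphate concentration), in ammonium acetate. Percentage bound quadruplex and normalized bound quadruplex (N%) measured by mass spectrometry. SD over at least three independent experiments.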

In series [6] the test system is BJ. Briefly: Induction of DNA damage response in human BJ cells expressing SV40 early region EHLT assessed as phosphorylation of gamma H2AX at 3 uM after 24 hrs by immunofluorescence. The format is functional, cell-based. The essentials: as §2
The test system of series [7] is Nucleic Acid. Briefly: Binding affinity to human 21-TT G-quadruplex DNA structure assessed as bound DNA at 5:10 DNA to drug ratio by electrospray ionization mass spectrometry. In kind it is nucleic-acid assay. The essentials:
as §3

The subject of series [8] is Nucleic Acid. Briefly: Binding affinity to human 21-TT G-quadruplex DNA structure assessed as first step association constant by electrospray ionization mass spectrometry. The format is nucleic-acid assay. An outline of the steps:
as §3

Series [9] concerns Nucleic Acid. Briefly: Binding affinity to human DK66 duplex DNA structure assessed as first step association constant by electrospray ionization mass spectrometry. The format is nucleic-acid assay. The essentials: as §3
Series [10] relates to Nucleic Acid. Briefly: Binding affinity to human 21-TT G-quadruplex DNA structure at 1:1 DNA to calf thymus DNA ratio by competitive inhibition assay. In kind it is nucleic-acid assay. Set-up: concentration or dose not given beside the values. An outline of the steps: as §4
Series [11] deals with Nucleic Acid. Briefly: Binding affinity to human DK66 duplex DNA structure assessed as bound DNA at 5:20 DNA to drug ratio by electrospray ionization mass spectrometry. In kind it is nucleic-acid assay. The essentials:
as §3

Series [12] relates to Nucleic Acid. In words: Stabilization of human duplex DNA T-loop assessed as change in melting temperature at 1 uM by FRET assay. In kind it is nucleic-acid assay.
In series [13] the test system is BJ. In words: Induction of DNA damage response in human BJ cells expressing human TERT assessed as phosphorylation of […] after 24 hrs by immunofluorescence. The format is functional, cell-based. The essentials:
as §2

Series [14] concerns BJ. Briefly: Growth inhibition of human BJ cells expressing SV40 early region EHLT at 3 uM on day 8 after 24 hrs trypan blue assay. As to conditions: read-out: GI. In kind it is functional. An outline of the steps:
as §1

The test system of series [15] is Nucleic Acid. Briefly: Binding affinity to human 21-TT G-quadruplex DNA structure assessed as second step association constant by electrospray ionization mass spectrometry. In kind it is nucleic-acid assay. The essentials:
as §3

Series [16] deals with Nucleic Acid. In words: Stabilization of 21-mer human F21T G4-telomeric quadruplex assessed as change in melting temperature at 1 uM by FRET assay. In kind it is nucleic-acid assay.

What is called ΔTm is the change in melting temperature against a reference sample.

Activity calls are given as the source filed them. The calls are words filed in the database; no cut-off is given here.

Turning to `O=C1c2ccc3c4c(N5CCCCC5)cc5c6c(ccc(c7c(N8CCCCC8)cc(c2c37)C(=O)N1CCN1CCCCC1)c64)C(=O)N(CCN1CCCCC1)C5=O`, the Activity entry with BJ [1] is “Toxic”; in the series with BJ [2] it was “tde”; in the series with BJ [3], “Dose-dependent effect”; in the series on Nucleic Acid [4] it was 22%; with Nucleic Acid [5] it was 9%; with Nucleic Acid [7], 33%. In addition, the values for the Activity with Nucleic Acid [10], with Nucleic Acid [11] and in the series with BJ [13] were 13%, 12% and “Dose-dependent effect”, respectively. In addition, the outcome in the series on BJ [6] was Active. The results for the log Ks with Nucleic Acid [8], with Nucleic Acid [9] and with Nucleic Acid [15] were 4.8, 3.8 and 4.6, respectively. Further, the results for the ΔTm with Nucleic Acid [12] and with Nucleic Acid [16] were 0.2 °C and 18.7 °C, respectively. Besides, the inhibition of growth at 3 µM with BJ [14] was 50%.
